From ChEMBL document CHEMBL4219103, “Design and synthesis of 1,4-substituted 1H-1,2,3-triazolo-quinazolin-4(3H)-ones by Huisgen 1,3-dipolar cycloaddition with PI3Kγ isoform selective activity” (Bioorg Med Chem Lett, 2018)
Active and inactive are the calls of the source. The calls are words filed in the database; no cut-off is given here.

Key:
COLO 205 = experiment: Antiproliferative activity against human COLO205 cells after 24 to 48 hrs by MTT assay; type: functional, cell-based
A549 = experiment: Antiproliferative activity against human A549 cells after 24 to 48 hrs by MTT assay; type: functional, cell-based
[1] = Antiproliferative activity against human FR2 cells after 24 to 48 hrs by MTT assay; type: cell-based
HL-60 [2] = experiment: Antiproliferative activity against human HL60 cells after 24 to 48 hrs by MTT assay; type: functional, cell-based
MCF7 = experiment: Antiproliferative activity against human MCF7 cells after 24 to 48 hrs by MTT assay; type: functional, cell-based
HCT-116 = experiment: Antiproliferative activity against human HCT116 cells after 24 to 48 hrs by MTT assay; type: functional, cell-based
[3] = target: Phosphatidylinositol 4,5-bisphosphate 3-kinase catalytic subunit beta isoform (Homo sapiens, UniProt P42338); experiment: Inhibition of PI3K-beta (unknown origin) by cell free biochemical assay
Phosphatidylinositol 4,5-bisphosphate 3-kinase catalytic subunit beta isoform, sequence (P42338 whole entry, canonical isoform): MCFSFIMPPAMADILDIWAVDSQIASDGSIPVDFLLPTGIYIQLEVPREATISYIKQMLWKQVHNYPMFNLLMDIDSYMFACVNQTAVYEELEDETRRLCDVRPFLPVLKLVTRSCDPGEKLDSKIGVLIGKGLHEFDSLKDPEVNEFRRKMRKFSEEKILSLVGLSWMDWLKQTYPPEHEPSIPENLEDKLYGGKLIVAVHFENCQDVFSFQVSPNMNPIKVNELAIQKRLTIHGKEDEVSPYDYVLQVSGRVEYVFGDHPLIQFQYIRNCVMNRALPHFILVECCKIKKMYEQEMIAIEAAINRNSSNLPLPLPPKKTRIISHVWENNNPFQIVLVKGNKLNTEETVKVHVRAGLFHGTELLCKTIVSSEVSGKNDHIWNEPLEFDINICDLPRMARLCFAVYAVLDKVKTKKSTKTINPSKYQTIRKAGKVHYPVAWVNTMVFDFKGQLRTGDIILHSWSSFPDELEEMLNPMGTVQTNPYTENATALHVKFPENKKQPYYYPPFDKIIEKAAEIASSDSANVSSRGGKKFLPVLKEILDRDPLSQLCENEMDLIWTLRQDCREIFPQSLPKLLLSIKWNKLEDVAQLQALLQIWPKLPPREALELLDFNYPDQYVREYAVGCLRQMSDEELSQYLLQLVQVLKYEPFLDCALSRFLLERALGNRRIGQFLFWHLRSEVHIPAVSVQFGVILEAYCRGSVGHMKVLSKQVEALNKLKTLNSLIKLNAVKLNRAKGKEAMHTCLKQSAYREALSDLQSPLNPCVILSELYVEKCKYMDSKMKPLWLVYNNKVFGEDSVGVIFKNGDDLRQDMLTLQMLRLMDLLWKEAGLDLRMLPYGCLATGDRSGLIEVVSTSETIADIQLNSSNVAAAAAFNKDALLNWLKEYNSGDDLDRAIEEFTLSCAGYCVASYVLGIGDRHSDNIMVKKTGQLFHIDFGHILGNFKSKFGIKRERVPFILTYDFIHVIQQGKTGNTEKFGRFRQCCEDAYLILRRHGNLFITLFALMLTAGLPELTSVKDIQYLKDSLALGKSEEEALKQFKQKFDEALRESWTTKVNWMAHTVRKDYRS

HL-60 [4] = experiment: Downregulation of p110beta protein expression levels in human HL60 cells at 1 uM after 2 hrs by Western blot analysis; type: functional, cell-based
In short: (§1)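 HL-60 cells were exposed to test agent at 1 µM for short time intervals, including 2 h. Expression of the p110α, p110β, p110δ and p110γ isoforms was then assessed by western blotting. p110γ blots were also quantified by densitometry at each time point.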

[5] = target: Phosphatidylinositol 4,5-bisphosphate 3-kinase catalytic subunit gamma isoform (Homo sapiens, UniProt P48736); experiment: Inhibition of PI3K-gamma (unknown origin) by cell free biochemical assay
Phosphatidylinositol 4,5-bisphosphate 3-kinase catalytic subunit gamma isoform, sequence (P48736 whole entry, canonical isoform): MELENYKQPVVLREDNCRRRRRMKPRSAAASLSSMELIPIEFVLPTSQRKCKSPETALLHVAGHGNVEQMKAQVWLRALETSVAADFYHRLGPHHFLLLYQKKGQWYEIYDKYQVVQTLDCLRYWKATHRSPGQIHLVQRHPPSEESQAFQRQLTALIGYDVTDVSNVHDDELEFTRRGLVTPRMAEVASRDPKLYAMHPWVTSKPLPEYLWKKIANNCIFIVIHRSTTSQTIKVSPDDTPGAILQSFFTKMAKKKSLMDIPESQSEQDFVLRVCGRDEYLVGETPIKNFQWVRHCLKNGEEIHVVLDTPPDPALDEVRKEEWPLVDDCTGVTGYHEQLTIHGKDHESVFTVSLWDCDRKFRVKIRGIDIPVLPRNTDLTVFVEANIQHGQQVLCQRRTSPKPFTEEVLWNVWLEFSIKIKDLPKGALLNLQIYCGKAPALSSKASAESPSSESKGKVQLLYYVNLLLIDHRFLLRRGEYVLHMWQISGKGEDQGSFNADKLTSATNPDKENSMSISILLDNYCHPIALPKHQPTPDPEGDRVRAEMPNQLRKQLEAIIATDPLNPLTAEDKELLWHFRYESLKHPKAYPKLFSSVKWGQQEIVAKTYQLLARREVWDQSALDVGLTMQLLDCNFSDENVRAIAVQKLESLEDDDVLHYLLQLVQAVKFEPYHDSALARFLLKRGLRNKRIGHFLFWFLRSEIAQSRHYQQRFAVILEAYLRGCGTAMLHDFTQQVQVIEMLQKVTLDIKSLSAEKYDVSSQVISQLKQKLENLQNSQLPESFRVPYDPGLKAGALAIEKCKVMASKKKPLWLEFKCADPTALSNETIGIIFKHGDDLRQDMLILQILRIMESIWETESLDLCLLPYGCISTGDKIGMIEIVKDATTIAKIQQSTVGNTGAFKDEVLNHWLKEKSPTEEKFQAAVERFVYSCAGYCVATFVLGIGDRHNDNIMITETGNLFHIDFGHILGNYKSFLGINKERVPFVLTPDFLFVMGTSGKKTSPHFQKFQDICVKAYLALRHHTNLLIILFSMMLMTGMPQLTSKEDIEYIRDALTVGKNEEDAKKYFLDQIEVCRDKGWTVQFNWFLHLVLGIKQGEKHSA

HL-60 [6] = experiment: Downregulation of p110alpha protein expression levels in human HL60 cells at 1 uM after 2 hrs by Western blot analysis; type: functional, cell-based; in short: as §1
Homo sapiens = species: Homo sapiens; experiment: Selectivity index, ratio of IC50 for PI3K-delta (unknown origin) to IC50 for PI3K-gamma (unknown origin)
HL-60 [7] = experiment: Downregulation of p110delta protein expression levels in human HL60 cells at 1 uM after 2 hrs by Western blot analysis; type: functional, cell-based; in short: as §1
HL-60 [8] = experiment: Downregulation of p110gamma protein expression levels in human HL60 cells at 1 uM after 2 hrs by Western blot analysis relative to control; type: functional; in short: as §1
[9] = target: T1, Phosphatidylinositol 4,5-bisphosphate 3-kinase catalytic subunit delta isoform (Homo sapiens, UniProt O00329); experiment: Inhibition of PI3K-delta (unknown origin) by cell free biochemical assay
T1 sequence (O00329 whole entry): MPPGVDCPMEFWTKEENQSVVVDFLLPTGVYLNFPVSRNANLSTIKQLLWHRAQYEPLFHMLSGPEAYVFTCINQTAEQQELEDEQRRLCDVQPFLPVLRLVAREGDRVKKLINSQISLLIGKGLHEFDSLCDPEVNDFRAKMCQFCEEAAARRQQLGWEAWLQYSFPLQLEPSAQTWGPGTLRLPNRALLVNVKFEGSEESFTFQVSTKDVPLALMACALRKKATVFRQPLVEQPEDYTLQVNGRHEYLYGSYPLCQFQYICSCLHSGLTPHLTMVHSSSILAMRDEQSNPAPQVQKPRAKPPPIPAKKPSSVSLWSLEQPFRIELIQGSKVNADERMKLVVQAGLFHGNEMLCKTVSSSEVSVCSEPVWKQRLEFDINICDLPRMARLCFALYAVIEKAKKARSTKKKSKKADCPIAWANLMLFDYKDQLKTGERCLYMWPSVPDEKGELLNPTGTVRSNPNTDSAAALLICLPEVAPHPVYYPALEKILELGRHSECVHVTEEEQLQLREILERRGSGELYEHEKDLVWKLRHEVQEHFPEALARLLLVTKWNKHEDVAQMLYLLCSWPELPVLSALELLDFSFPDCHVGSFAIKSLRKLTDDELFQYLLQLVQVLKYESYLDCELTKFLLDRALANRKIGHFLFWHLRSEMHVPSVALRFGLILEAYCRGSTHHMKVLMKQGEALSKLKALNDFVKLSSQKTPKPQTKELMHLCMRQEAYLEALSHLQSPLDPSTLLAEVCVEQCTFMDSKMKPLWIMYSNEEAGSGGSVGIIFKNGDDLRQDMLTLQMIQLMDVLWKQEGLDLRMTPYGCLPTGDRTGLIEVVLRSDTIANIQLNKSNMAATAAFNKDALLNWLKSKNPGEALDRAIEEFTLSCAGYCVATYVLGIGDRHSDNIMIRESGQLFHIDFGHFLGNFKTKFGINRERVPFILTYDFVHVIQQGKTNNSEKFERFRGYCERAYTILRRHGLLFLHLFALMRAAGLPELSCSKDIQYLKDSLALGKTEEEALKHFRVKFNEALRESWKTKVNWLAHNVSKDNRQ

[10] = target: Phosphatidylinositol 4,5-bisphosphate 3-kinase catalytic subunit alpha isoform (Homo sapiens, UniProt P42336); experiment: Inhibition of PI3K-alpha (unknown origin) by cell free biochemical assay
Phosphatidylinositol 4,5-bisphosphate 3-kinase catalytic subunit alpha isoform, sequence (P42336 whole entry, canonical isoform): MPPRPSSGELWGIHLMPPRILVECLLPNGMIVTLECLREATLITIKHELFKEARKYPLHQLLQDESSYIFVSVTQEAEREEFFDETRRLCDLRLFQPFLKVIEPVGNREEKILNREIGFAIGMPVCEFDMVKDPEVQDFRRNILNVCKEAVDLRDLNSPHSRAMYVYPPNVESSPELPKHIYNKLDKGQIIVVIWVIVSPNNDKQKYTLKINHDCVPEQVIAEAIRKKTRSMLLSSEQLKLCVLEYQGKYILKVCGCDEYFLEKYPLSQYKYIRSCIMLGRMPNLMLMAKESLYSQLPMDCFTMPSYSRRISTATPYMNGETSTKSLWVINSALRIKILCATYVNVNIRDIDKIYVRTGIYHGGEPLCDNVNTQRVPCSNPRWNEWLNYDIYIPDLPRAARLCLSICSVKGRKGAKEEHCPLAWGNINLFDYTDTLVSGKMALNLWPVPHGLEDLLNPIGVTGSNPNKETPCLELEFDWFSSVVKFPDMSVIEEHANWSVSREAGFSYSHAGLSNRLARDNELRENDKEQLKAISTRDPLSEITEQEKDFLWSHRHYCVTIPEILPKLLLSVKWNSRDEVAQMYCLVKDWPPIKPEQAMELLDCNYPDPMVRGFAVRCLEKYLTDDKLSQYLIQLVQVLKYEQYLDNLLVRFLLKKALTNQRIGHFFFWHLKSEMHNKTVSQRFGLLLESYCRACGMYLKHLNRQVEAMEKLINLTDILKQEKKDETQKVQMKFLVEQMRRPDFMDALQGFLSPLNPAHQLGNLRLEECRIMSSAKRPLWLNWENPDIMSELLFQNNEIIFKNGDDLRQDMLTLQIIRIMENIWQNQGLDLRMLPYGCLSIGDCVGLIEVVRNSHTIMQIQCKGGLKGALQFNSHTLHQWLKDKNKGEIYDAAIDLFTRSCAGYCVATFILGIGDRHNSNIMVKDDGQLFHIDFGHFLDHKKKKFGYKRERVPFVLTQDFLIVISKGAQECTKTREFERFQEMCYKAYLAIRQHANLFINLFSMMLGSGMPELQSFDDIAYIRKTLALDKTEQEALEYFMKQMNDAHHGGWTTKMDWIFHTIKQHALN

IC50 (COLO 205)	IC50 (A549)	IC50 (HL-60 [2])	IC50 (MCF7)	IC50 (HCT-116)	IC50 [3]	IC50 [5]	Ratio IC50 (Homo sapiens)	IC50 [9]	IC50 [10]	Structure (SMILES)	IC50 [1]	Activity (HL-60 [4])	Activity (HL-60 [6])	Activity (HL-60 [7])	Activity (HL-60 [8])
> 10 µM	> 10 µM	> 10 µM	> 10 µM	> 10 µM	–	–	–	–	–	Cc1ccccc1-n1c(Cn2cc(COc3cccc(F)c3)nn2)nc2ccccc2c1=O	> 10 µM	–	–	–	–
> 10 µM	> 10 µM	> 10 µM	> 10 µM	> 10 µM	–	–	–	–	–	Cc1cccc2nc(Cn3cc(-c4ccccc4)nn3)n(-c3ccccc3C(F)(F)F)c(=O)c12	> 10 µM	–	–	–	–
> 10 µM	> 10 µM	> 10 µM	> 10 µM	> 10 µM	–	–	–	–	–	Cc1ccccc1-n1c(Cn2cc(-c3ccccc3F)nn2)nc2ccccc2c1=O	> 10 µM	–	–	–	–
> 10 µM	> 10 µM	> 10 µM	> 10 µM	> 10 µM	–	–	–	–	–	Cc1ccccc1-n1c(Cn2cc(-c3ccc(Br)cc3)nn2)nc2ccccc2c1=O	> 10 µM	–	–	–	–
> 10 µM	> 10 µM	> 10 µM	> 10 µM	> 10 µM	–	–	–	–	–	Cc1ccccc1-n1c(Cn2cc(-c3ccccc3F)nn2)nc2cccc(C)c2c1=O	> 10 µM	–	–	–	–
> 10 µM	> 10 µM	> 10 µM	> 10 µM	> 10 µM	–	–	–	–	–	Cc1cccc2nc(Cn3cc(-c4cccnc4)nn3)n(-c3ccccc3C(F)(F)F)c(=O)c12	> 10 µM	–	–	–	–
> 10 µM	> 10 µM	1 µM	> 10 µM	> 10 µM	430 µM	1 µM	5	5 µM	250 µM	Cc1ccccc1-n1c(Cn2cc(-c3ccccc3)nn2)nc2cccc(C)c2c1=O	> 10 µM	inactive	inactive	inactive	>50%
> 10 µM	> 10 µM	> 10 µM	> 10 µM	> 10 µM	–	–	–	–	–	Cc1ccccc1-n1c(Cn2cc(-c3ccccc3C(F)(F)F)nn2)nc2cccc(C)c2c1=O	> 10 µM	–	–	–	–
> 10 µM	> 10 µM	> 10 µM	> 10 µM	> 10 µM	–	–	–	–	–	Cc1ccccc1-n1c(Cn2cc(-c3cc(C(F)(F)F)cc(C(F)(F)F)c3)nn2)nc2ccccc2c1=O	> 10 µM	–	–	–	–
> 10 µM	> 10 µM	> 10 µM	> 10 µM	> 10 µM	–	–	–	–	–	Cc1ccccc1-n1c(Cn2cc(-c3ccccc3C(F)(F)F)nn2)nc2ccccc2c1=O	> 10 µM	–	–	–	–
> 10 µM	> 10 µM	> 10 µM	> 10 µM	> 10 µM	–	–	–	–	–	Cc1ccccc1-n1c(Cn2cc(-c3ccc(-c4ccccc4)cc3)nn2)nc2ccccc2c1=O	> 10 µM	–	–	–	–
> 10 µM	> 10 µM	> 10 µM	> 10 µM	> 10 µM	–	–	–	–	–	Cc1ccccc1-n1c(Cn2cc(-c3ccc(OC(F)(F)F)cc3)nn2)nc2cccc(C)c2c1=O	> 10 µM	–	–	–	–

More lines, now with the values behind:

Structure (SMILES)	IC50 (COLO 205)	IC50 (A549)	IC50 (HL-60 [2])	IC50 (MCF7)	IC50 (HCT-116)	IC50 [3]	IC50 [5]	Ratio IC50 (Homo sapiens)	IC50 [9]	IC50 [10]	IC50 [1]	Activity (HL-60 [4])	Activity (HL-60 [6])	Activity (HL-60 [7])	Activity (HL-60 [8])
COc1ccc(-c2cn(Cc3nc4cccc(C)c4c(=O)n3-c3ccccc3C(F)(F)F)nn2)c(C)c1	> 10 µM	> 10 µM	> 10 µM	> 10 µM	> 10 µM	–	–	–	–	–	> 10 µM	–	–	–	–
COc1ccc(-c2cn(Cc3nc4cccc(C)c4c(=O)n3-c3ccccc3C)nn2)c(C)c1	> 10 µM	> 10 µM	1 µM	> 10 µM	> 10 µM	355 µM	3 µM	3	10 µM	290 µM	> 10 µM	inactive	inactive	inactive	>50%
COc1ccc(S(=O)(=O)NCc2cn(Cc3nc4ccccc4c(=O)n3-c3ccccc3C)nn2)cc1	> 10 µM	> 10 µM	> 10 µM	> 10 µM	> 10 µM	–	–	–	–	–	> 10 µM	–	–	–	–
COc1ccc(OCc2cn(Cc3nc4ccccc4c(=O)n3-c3ccccc3C)nn2)cc1	> 10 µM	> 10 µM	> 10 µM	> 10 µM	> 10 µM	–	–	–	–	–	> 10 µM	–	–	–	–
Cc1cc(OCc2cn(Cc3nc4cccc(C)c4c(=O)n3-c3ccccc3C)nn2)ccc1Cl	> 10 µM	> 10 µM	> 10 µM	> 10 µM	> 10 µM	–	–	–	–	–	> 10 µM	–	–	–	–
Cc1ccc(NCc2cn(Cc3nc4cccc(C)c4c(=O)n3-c3ccccc3C(F)(F)F)nn2)cc1C	> 10 µM	> 10 µM	> 10 µM	> 10 µM	> 10 µM	–	–	–	–	–	> 10 µM	–	–	–	–
Cc1ccc(-c2cn(Cc3nc4cccc(C)c4c(=O)n3-c3ccccc3C)nn2)cc1	> 10 µM	> 10 µM	> 10 µM	> 10 µM	> 10 µM	–	–	–	–	–	> 10 µM	–	–	–	–
Cc1ccccc1-n1c(Cn2cc(-c3ccc(-c4ccccc4)cc3)nn2)nc2cccc(C)c2c1=O	> 10 µM	> 10 µM	> 10 µM	> 10 µM	> 10 µM	–	–	–	–	–	> 10 µM	–	–	–	–
Cc1ccccc1-n1c(Cn2cc(CNS(=O)(=O)c3ccc(F)cc3F)nn2)nc2cccc(C)c2c1=O	> 10 µM	> 10 µM	> 10 µM	> 10 µM	> 10 µM	–	–	–	–	–	> 10 µM	–	–	–	–
Cc1cccc(OCc2cn(Cc3nc4ccccc4c(=O)n3-c3ccccc3C)nn2)c1	> 10 µM	> 10 µM	> 10 µM	> 10 µM	> 10 µM	–	–	–	–	–	> 10 µM	–	–	–	–
Cc1ccccc1-n1c(Cn2cc(-c3ccccc3)nn2)nc2ccccc2c1=O	> 10 µM	> 10 µM	> 10 µM	> 10 µM	> 10 µM	–	–	–	–	–	> 10 µM	–	–	–	–
Cc1ccccc1-n1c(Cn2cnc3c(N)ncnc32)nc2cccc(C)c2c1=O	> 10 µM	> 10 µM	1 µM	> 10 µM	> 10 µM	–	–	–	–	–	> 10 µM	–	–	–	–
Cc1ccccc1-n1c(Cn2cc(-c3cccnc3)nn2)nc2cccc(C)c2c1=O	> 10 µM	> 10 µM	> 10 µM	> 10 µM	> 10 µM	–	–	–	–	–	> 10 µM	–	–	–	–
Cc1ccccc1-n1c(Cn2cc(-c3ccc(Br)cc3)nn2)nc2cccc(C)c2c1=O	> 10 µM	> 10 µM	> 10 µM	> 10 µM	> 10 µM	–	–	–	–	–	> 10 µM	–	–	–	–
Cc1ccccc1-n1c(Cn2cc(CNS(=O)(=O)c3ccccc3)nn2)nc2cccc(C)c2c1=O	> 10 µM	> 10 µM	> 10 µM	> 10 µM	> 10 µM	–	–	–	–	–	> 10 µM	–	–	–	–
